Assay results published in ChEMBL document CHEMBL4725387, “Synthesis and pharmacological evaluation of piperidine (piperazine)-amide substituted derivatives as multi-target antipsychotics” (Bioorg Med Chem Lett, 2020).
The source made the active and inactive calls. The calls are words filed in the database; no cut-off is given here.

Columns and labels:
[1] = Apparent oral clearance in rat at 10 mg/kg, po; assay type: ADME, organism-based; details: in vivo
Method in brief: (§1)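 Male rats, n = 6 per group, given a single oral dose of 10 mg/kg. PK parameters taken from serum concentration–time profiles: Cmax, Tmax, t1/2, AUC0-t, AUC0-∞, CL/F, F%.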

Rattus norvegicus [2] = test: Memory enhancement effect in rat assessed as increase in total exploratory time for novel objects at 0.01 mg/kg, po administered 1 hr prior to acquisition trial and measured after 24 hrs by novel object recognition test; assay type: functional, organism-based; details: time 25.0 hrs
Method in brief: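 Rat novel object recognition, n = 10. Oral dosing in 30% PEG 400 1 h before the acquisition trial with two identical objects. At 24 h one object was replaced by a novel one and exploration times were scored. Mean ± SEM, post-hoc Student's t-test versus vehicle.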

Rattus norvegicus [3] = test: Antipsychotic activity in po dosed rat assessed as suppression in conditioned avoidance response measured after 90 mins by CAR test; assay type: functional
Method in brief: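 Rat conditioned avoidance responding tested 90 min after a single oral dose of 0.05, 0.15, 0.45 or 1.35 mg/kg in 30% PEG 400. n = 10 per group. Mean ± SEM, compared with vehicle (P < 0.05). ED50 reported.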

[4] = target: T1, Alpha-2A adrenergic receptor (Homo sapiens, UniProt P08913); test: Binding affinity to alpha2 adrenergic receptor (unknown origin)
T1 sequence (P08913 whole entry): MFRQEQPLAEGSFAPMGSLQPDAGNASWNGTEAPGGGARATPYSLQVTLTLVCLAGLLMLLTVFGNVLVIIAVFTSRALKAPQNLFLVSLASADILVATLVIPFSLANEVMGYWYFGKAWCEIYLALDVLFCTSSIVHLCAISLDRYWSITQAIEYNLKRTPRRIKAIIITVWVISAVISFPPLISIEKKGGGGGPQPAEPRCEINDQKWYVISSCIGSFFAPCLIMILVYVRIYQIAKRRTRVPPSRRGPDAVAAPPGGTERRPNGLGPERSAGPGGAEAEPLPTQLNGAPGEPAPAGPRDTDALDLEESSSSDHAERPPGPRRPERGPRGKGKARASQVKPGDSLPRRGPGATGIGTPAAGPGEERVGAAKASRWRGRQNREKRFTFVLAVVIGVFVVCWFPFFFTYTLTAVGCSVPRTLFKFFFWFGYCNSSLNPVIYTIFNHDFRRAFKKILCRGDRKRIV
Method in brief: (§2)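 Radioligand displacement binding. Ki is the mean ± SEM of three experiments.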

[5] = target: 5-hydroxytryptamine receptor 2A (Homo sapiens, UniProt P28223); test: Binding affinity to 5HT2A receptor (unknown origin)
Chain of 5-hydroxytryptamine receptor 2A (P28223 whole entry): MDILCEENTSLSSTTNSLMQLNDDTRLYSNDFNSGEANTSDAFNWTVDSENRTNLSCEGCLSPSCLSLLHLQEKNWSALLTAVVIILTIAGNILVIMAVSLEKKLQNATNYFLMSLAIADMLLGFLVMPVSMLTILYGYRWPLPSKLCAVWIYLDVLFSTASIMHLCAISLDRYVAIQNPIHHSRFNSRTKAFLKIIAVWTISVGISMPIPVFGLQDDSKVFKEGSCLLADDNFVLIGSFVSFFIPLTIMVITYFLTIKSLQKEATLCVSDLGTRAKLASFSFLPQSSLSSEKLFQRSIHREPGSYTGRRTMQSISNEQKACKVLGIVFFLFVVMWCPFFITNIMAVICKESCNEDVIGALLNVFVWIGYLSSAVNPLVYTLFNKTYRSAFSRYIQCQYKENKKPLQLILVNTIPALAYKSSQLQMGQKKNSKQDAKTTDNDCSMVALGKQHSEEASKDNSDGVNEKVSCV

[6] = target: 5-hydroxytryptamine receptor 6 (Homo sapiens, UniProt P50406); test: Binding affinity to 5HT6 receptor (unknown origin); method in brief: as §2
Chain of 5-hydroxytryptamine receptor 6 (P50406 whole entry): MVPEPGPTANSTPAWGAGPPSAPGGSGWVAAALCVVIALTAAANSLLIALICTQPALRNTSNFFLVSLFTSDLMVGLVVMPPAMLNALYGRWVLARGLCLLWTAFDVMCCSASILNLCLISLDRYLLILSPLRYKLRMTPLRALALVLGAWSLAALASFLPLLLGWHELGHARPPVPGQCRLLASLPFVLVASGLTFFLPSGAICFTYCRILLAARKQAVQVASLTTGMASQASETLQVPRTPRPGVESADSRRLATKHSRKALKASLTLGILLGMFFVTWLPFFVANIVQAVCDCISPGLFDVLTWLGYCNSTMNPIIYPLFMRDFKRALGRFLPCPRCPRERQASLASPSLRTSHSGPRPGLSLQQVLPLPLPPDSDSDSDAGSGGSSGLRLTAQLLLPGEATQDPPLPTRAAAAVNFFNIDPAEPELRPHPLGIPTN

[7] = AUC (0 to t) in rat at 10 mg/kg, po; assay type: ADME, organism-based; parameters: dose 10 mg/kg; details: in vivo; method in brief: as §1
[8] = Oral bioavailability in rat at 10 mg/kg; assay type: ADME, organism-based; details: in vivo; method in brief: as §1
[9] = Tmax in rat at 10 mg/kg, po; assay type: ADME, organism-based; details: in vivo; method in brief: as §1
[10] = Cmax in rat at 10 mg/kg, po; assay type: ADME, organism-based; parameters: route oral, dose 10 mg/kg; details: in vivo; method in brief: as §1
[11] = Half life in rat at 10 mg/kg, po; assay type: ADME, organism-based; details: in vivo; method in brief: as §1
Mus musculus = test: Antipsychotic activity in po dosed mouse assessed as suppression in DOI-induced head twitching response; assay type: functional
Method in brief: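 Mouse head twitch induced by DOI 1.0 mg/kg ip. Oral pretreatment at 0.01, 0.03, 0.1, 0.3 and 1.0 mg/kg in 30% PEG 400. ED50 reported with 95% confidence limits.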

[12] = target: T2, Adrenergic receptor alpha-1 (Homo sapiens, UniProt P35348+P25100+P35368); test: Binding affinity to alpha1 adrenergic receptor (unknown origin); assay type: protein assay
T2 sequence (P35348 whole entry): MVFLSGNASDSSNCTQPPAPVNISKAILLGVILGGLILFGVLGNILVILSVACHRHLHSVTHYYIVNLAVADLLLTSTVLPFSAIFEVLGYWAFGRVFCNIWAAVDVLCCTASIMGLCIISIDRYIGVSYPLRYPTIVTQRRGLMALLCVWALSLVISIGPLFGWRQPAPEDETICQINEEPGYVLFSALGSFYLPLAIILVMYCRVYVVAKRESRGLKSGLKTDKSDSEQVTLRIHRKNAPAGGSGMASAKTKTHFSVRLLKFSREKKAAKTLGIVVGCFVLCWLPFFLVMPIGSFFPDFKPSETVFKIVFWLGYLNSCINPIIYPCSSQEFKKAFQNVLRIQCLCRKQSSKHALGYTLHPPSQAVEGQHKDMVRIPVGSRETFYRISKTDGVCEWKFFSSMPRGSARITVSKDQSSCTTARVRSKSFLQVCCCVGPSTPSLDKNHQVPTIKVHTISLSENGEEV
T2 sequence (P25100 whole entry): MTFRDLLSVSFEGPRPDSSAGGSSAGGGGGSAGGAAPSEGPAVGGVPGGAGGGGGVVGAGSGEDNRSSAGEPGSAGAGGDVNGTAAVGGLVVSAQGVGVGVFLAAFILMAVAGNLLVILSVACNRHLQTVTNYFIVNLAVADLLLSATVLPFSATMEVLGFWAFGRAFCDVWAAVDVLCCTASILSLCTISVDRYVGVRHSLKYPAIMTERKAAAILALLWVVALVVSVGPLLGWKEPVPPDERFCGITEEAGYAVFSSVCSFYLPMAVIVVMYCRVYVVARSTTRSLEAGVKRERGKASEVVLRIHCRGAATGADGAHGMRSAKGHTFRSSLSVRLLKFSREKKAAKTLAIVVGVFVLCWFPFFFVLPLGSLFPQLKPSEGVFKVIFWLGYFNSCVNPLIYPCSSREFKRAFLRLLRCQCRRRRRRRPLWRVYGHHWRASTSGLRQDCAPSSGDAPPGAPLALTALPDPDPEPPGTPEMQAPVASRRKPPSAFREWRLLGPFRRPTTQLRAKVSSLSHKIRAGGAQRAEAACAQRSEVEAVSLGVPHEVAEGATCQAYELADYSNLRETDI
T2 sequence (P35368 whole entry): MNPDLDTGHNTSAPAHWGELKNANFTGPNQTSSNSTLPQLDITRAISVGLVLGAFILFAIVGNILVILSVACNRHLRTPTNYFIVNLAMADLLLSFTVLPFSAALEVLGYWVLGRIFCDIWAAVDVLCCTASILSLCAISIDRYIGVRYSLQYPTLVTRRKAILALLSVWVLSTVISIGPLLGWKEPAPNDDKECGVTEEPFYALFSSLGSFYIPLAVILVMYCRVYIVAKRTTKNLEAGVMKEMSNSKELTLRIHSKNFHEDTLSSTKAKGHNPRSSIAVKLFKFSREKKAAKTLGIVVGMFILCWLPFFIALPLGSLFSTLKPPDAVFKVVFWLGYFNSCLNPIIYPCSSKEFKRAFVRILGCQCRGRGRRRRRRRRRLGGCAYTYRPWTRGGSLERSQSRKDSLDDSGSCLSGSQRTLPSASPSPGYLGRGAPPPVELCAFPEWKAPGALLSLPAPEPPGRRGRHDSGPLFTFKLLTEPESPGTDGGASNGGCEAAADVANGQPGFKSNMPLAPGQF

CL/F [1]: 0.173 mL/min
Ki [4]: 16.3 nM
Ki [5]: 7.8 nM
Ki [6]: 12.9 nM
AUC(0-t) [7]: 9490 ng·h/mL
F [8]: 31.04%
Tmax [9]: 7 h
Cmax [10]: 745 ng/mL
half-life [11]: 3.34 h
Ki [12]: 3296 nM
SMILES: CC(=O)Nc1ccc(OCCCN2CCC(c3noc4cc(F)ccc34)CC2)cc1
Activity (Rattus norvegicus [2]): inactive
Activity (Rattus norvegicus [3]): Dose-dependent effect
ED50 (Rattus norvegicus [3]; 1.5 h): 0.28 mg/kg
Activity (Mus musculus): Dose-dependent effect
ED50 (Mus musculus): 0.22 mg/kg
